{
  "source": "ChEMBL document CHEMBL4118021",
  "about": "“Studies of TAK1-centered polypharmacology with novel covalent TAK1 inhibitors” (Bioorg Med Chem, 2017)",
  "key": {"[1]": {"target": "Mitogen-activated protein kinase kinase kinase 21 (Homo sapiens) (UniProt Q5TCX8)", "experiment": "Inhibition of MLK4 in human SKCO1 cells at 1 uM after 4 hrs using biotin labeled DLKSSNILLLEK probe by mass-spectrometric analysis relative to control", "format": "cell-based"}, "[2]": {"target": "NUAK family SNF1-like kinase 2 (Homo sapiens) (UniProt Q9H093)", "experiment": "Inhibition of NuaK2 in human SKCO1 cells at 1 uM after 4 hrs using biotin labeled LVAIKSIR probe by mass-spectrometric analysis relative to control", "format": "cell-based"}, "[3]": {"target": "Vascular endothelial growth factor receptor 1 (Homo sapiens) (UniProt P17948)", "sequence (P17948 whole entry, the tested form may be a part)": "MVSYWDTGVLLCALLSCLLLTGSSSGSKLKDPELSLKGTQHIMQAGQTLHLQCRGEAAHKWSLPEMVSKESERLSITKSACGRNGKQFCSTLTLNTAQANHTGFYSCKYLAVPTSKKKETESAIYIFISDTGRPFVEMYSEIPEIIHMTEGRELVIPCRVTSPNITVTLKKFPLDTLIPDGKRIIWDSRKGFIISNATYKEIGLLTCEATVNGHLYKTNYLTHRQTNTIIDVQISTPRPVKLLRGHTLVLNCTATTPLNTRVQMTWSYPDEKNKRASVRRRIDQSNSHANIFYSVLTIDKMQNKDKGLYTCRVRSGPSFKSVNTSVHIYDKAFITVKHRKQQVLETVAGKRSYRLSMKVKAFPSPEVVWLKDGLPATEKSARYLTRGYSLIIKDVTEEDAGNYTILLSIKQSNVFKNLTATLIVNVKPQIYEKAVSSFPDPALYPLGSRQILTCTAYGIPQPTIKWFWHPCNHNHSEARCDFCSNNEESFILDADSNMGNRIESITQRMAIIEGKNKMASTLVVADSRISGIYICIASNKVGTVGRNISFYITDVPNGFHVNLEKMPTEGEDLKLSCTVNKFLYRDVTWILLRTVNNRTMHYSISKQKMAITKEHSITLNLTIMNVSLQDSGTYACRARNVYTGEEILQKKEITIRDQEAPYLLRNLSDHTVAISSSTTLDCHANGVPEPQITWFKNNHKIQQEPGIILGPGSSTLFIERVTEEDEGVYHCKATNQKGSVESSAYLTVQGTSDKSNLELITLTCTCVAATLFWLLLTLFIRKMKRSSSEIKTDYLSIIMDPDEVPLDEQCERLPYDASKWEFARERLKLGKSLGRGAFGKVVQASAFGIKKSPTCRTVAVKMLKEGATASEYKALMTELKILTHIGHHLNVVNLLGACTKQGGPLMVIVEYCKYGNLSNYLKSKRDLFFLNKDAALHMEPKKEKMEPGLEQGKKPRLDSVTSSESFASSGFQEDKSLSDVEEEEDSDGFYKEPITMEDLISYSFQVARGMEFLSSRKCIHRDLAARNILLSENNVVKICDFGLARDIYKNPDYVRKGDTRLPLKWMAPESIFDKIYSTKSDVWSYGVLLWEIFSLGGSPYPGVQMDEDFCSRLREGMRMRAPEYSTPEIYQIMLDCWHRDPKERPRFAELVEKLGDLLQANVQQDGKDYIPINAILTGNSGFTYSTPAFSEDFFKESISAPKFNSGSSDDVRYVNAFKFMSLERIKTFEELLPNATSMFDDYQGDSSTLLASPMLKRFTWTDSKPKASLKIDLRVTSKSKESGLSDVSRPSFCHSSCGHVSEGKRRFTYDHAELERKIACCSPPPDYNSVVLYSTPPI", "experiment": "Inhibition of human FLT1 (781 to 1239 residues) expressed in bacterial expression system assessed as enzyme activity at 10 uM by KINOMEScan assay relative to control", "parameters": "scale not given: the % may be the effect or the level left", "method_in_brief": "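In vitro ATP-site competition binding assay across a panel of 456 kinases, with compound tested at 1 and 10 μM.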"}, "[4]": {"experiment": "Increase in secretion of basic-FGF in IL-1alpha activated RA patient-derived synovial fibroblasts at 0.6 to 3 uM preincubated for 3 hrs followed by IL-1alpha stimulation measured after 18 hrs by sandwich immunoassay", "settings": "human", "method_in_brief": "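Primary human RA synovial fibroblasts (donor RA2159) seeded at 1000 viable cells/well, grown ~24 h at 37 °C/5% CO2, then starved overnight in basal medium and for a further ~4 h in basal medium with 0.1% BSA. Inhibitor or DMSO given 3 h before stimulation. Supernatants from two adjacent wells pooled as one replicate, biological duplicate. Luminex multiplex panels (48 analytes), diluted 1:3. Mock-supernatant background and spiked-ligand cross-reactivity controls included.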"}, "[5]": {"target": "ATP-dependent RNA helicase DDX3X (Homo sapiens) (UniProt O00571)", "experiment": "Binding affinity to DDX3X in human NCI-H358 cells at 1 uM by mass spectrometry based pull down assay", "format": "cell-based"}, "[6]": {"target": "Protein disulfide-isomerase A3 (Homo sapiens) (UniProt P30101)", "experiment": "Binding affinity to PDIA3 in human NCI-H358 cells at 1 uM by mass spectrometry based pull down assay", "format": "cell-based"}, "[7]": {"target": "Trafficking protein particle complex subunit 5 (Homo sapiens) (UniProt Q8IUR0)", "experiment": "Binding affinity to TRAPPC5 in human NCI-H358 cells at 1 uM by mass spectrometry based pull down assay", "format": "cell-based"}, "[8]": {"target": "Heterogeneous nuclear ribonucleoprotein U (Homo sapiens) (UniProt Q00839)", "experiment": "Binding affinity to HNRNPU in human NCI-H358 cells at 1 uM by mass spectrometry based pull down assay", "format": "cell-based"}, "[9]": {"target": "Actin-related protein 2 (Homo sapiens) (UniProt P61160)", "experiment": "Binding affinity to ACTR2 in human NCI-H23 cells at 1 uM by mass spectrometry based pull down assay", "format": "cell-based", "method_in_brief": "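NCI-H23 or NCI-H358 cells were grown and lysed. Lysates were incubated overnight at 4 °C with 1 μM biotinylated covalent probe or DMSO, then pulled down on streptavidin beads. Proteins were run on polyacrylamide gels and stained with Coomassie. Bands were excised, digested and identified by mass spectrometry.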"}, "[10]": {"target": "Histone H2B type 2-F (Homo sapiens) (UniProt Q5QNW6)", "experiment": "Binding affinity to HIST2H2BF in human NCI-H23 cells at 1 uM by mass spectrometry based pull down assay", "format": "cell-based"}, "[11]": {"target": "Thymidylate kinase (Homo sapiens) (UniProt P23919)", "experiment": "Binding affinity to DTYMK in human NCI-H358 cells at 1 uM by mass spectrometry based pull down assay", "format": "cell-based"}, "[12]": {"target": "Fructose-bisphosphate aldolase C (Homo sapiens) (UniProt P09972)", "experiment": "Binding affinity to ALDOC in human NCI-H358 cells at 1 uM by mass spectrometry based pull down assay", "format": "cell-based"}, "[13]": {"target": "Small proline-rich protein 3 (Homo sapiens) (UniProt Q9UBC9)", "sequence (Q9UBC9 whole entry)": "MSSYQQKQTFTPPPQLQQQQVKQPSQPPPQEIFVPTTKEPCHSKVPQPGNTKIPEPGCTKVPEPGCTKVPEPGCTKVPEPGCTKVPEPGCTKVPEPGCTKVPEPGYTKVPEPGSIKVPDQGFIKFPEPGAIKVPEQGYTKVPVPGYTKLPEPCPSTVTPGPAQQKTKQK", "experiment": "Binding affinity to SPRR3 in human NCI-H358 cells at 1 uM by mass spectrometry based pull down assay", "format": "cell-based"}, "[14]": {"target": "Methionine--tRNA ligase, cytoplasmic (Homo sapiens) (UniProt P56192)", "experiment": "Binding affinity to MARS in human NCI-H358 cells at 1 uM by mass spectrometry based pull down assay", "format": "cell-based"}, "[15]": {"target": "TGF-beta-activated kinase 1 and MAP3K7-binding protein 3 (Homo sapiens) (UniProt Q8N5C8)", "experiment": "Binding affinity to TAB3 in human NCI-H23 cells at 1 uM by mass spectrometry based pull down assay", "format": "cell-based"}, "Gelsolin (Homo sapiens)": {"target": "Gelsolin (Homo sapiens) (UniProt P06396)", "experiment": "Binding affinity to GSN in human NCI-H358 cells at 1 uM by mass spectrometry based pull down assay", "format": "cell-based"}, "[16]": {"target": "T1, Serine/threonine-protein kinase Chk1 (Homo sapiens) (UniProt O14757)", "T1 sequence (whole entry)": "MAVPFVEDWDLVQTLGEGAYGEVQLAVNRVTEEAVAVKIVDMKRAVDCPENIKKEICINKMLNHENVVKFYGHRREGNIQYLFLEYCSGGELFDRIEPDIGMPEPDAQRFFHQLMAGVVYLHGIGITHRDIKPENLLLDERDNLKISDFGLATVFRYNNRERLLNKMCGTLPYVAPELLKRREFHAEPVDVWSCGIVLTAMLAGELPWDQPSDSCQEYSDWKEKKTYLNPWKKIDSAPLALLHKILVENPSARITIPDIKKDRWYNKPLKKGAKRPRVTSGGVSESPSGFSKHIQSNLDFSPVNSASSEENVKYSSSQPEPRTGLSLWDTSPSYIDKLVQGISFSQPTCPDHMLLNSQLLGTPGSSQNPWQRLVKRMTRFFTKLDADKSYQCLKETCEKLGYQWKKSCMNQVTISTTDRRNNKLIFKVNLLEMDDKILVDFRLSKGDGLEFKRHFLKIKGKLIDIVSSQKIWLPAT", "experiment": "Binding affinity to CHEK1 in human NCI-H358 cells at 1 uM by mass spectrometry based pull down assay", "format": "cell-based"}, "[17]": {"target": "Proto-oncogene tyrosine-protein kinase Src (Homo sapiens) (UniProt P12931)", "sequence (P12931 2-536 limits assumed)": "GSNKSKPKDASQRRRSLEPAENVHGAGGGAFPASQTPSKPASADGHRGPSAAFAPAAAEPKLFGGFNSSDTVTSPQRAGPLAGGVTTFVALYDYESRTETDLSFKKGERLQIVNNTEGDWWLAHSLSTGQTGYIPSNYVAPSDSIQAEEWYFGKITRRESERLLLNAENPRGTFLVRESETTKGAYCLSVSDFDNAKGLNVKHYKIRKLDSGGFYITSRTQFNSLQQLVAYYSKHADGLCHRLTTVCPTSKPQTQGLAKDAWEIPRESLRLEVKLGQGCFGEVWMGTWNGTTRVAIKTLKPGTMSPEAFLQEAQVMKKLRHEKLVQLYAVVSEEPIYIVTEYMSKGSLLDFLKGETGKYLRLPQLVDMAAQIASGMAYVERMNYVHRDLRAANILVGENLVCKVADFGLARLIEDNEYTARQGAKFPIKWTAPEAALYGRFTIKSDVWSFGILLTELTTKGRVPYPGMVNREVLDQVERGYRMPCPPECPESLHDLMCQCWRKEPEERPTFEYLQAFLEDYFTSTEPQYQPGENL", "experiment": "Binding affinity to SRC in human NCI-H358 cells at 1 uM by mass spectrometry based pull down assay", "format": "cell-based"}, "[18]": {"target": "ADP-ribose glycohydrolase OARD1 (Homo sapiens) (UniProt Q9Y530)", "experiment": "Binding affinity to OARD1 in human NCI-H358 cells at 1 uM by mass spectrometry based pull down assay", "format": "cell-based"}, "[19]": {"target": "Tyrosine-protein phosphatase non-receptor type 1 (Homo sapiens) (UniProt P18031)", "experiment": "Binding affinity to PTPN1 in human NCI-H23 cells at 1 uM by mass spectrometry based pull down assay", "format": "cell-based"}, "[20]": {"target": "Y-box-binding protein 1 (Homo sapiens) (UniProt P67809)", "sequence (P67809 whole entry)": "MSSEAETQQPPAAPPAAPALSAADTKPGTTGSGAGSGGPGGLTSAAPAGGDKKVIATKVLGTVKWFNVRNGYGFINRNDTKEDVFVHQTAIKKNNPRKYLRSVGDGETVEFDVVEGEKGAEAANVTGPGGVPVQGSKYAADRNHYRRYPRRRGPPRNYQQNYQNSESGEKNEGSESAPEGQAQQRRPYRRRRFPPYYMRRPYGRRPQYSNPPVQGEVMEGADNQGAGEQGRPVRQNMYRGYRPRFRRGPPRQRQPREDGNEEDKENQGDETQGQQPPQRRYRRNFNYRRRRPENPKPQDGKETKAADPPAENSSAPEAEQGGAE", "experiment": "Binding affinity to YBX1 in human NCI-H23 cells at 1 uM by mass spectrometry based pull down assay", "format": "cell-based"}, "[21]": {"target": "Inter-alpha-trypsin inhibitor heavy chain H2 (Homo sapiens) (UniProt P19823)", "experiment": "Binding affinity to ITIH2 in human NCI-H23 cells at 1 uM by mass spectrometry based pull down assay", "format": "cell-based"}, "Filamin-B (Homo sapiens)": {"target": "Filamin-B (Homo sapiens) (UniProt O75369)", "sequence (O75369 whole entry)": "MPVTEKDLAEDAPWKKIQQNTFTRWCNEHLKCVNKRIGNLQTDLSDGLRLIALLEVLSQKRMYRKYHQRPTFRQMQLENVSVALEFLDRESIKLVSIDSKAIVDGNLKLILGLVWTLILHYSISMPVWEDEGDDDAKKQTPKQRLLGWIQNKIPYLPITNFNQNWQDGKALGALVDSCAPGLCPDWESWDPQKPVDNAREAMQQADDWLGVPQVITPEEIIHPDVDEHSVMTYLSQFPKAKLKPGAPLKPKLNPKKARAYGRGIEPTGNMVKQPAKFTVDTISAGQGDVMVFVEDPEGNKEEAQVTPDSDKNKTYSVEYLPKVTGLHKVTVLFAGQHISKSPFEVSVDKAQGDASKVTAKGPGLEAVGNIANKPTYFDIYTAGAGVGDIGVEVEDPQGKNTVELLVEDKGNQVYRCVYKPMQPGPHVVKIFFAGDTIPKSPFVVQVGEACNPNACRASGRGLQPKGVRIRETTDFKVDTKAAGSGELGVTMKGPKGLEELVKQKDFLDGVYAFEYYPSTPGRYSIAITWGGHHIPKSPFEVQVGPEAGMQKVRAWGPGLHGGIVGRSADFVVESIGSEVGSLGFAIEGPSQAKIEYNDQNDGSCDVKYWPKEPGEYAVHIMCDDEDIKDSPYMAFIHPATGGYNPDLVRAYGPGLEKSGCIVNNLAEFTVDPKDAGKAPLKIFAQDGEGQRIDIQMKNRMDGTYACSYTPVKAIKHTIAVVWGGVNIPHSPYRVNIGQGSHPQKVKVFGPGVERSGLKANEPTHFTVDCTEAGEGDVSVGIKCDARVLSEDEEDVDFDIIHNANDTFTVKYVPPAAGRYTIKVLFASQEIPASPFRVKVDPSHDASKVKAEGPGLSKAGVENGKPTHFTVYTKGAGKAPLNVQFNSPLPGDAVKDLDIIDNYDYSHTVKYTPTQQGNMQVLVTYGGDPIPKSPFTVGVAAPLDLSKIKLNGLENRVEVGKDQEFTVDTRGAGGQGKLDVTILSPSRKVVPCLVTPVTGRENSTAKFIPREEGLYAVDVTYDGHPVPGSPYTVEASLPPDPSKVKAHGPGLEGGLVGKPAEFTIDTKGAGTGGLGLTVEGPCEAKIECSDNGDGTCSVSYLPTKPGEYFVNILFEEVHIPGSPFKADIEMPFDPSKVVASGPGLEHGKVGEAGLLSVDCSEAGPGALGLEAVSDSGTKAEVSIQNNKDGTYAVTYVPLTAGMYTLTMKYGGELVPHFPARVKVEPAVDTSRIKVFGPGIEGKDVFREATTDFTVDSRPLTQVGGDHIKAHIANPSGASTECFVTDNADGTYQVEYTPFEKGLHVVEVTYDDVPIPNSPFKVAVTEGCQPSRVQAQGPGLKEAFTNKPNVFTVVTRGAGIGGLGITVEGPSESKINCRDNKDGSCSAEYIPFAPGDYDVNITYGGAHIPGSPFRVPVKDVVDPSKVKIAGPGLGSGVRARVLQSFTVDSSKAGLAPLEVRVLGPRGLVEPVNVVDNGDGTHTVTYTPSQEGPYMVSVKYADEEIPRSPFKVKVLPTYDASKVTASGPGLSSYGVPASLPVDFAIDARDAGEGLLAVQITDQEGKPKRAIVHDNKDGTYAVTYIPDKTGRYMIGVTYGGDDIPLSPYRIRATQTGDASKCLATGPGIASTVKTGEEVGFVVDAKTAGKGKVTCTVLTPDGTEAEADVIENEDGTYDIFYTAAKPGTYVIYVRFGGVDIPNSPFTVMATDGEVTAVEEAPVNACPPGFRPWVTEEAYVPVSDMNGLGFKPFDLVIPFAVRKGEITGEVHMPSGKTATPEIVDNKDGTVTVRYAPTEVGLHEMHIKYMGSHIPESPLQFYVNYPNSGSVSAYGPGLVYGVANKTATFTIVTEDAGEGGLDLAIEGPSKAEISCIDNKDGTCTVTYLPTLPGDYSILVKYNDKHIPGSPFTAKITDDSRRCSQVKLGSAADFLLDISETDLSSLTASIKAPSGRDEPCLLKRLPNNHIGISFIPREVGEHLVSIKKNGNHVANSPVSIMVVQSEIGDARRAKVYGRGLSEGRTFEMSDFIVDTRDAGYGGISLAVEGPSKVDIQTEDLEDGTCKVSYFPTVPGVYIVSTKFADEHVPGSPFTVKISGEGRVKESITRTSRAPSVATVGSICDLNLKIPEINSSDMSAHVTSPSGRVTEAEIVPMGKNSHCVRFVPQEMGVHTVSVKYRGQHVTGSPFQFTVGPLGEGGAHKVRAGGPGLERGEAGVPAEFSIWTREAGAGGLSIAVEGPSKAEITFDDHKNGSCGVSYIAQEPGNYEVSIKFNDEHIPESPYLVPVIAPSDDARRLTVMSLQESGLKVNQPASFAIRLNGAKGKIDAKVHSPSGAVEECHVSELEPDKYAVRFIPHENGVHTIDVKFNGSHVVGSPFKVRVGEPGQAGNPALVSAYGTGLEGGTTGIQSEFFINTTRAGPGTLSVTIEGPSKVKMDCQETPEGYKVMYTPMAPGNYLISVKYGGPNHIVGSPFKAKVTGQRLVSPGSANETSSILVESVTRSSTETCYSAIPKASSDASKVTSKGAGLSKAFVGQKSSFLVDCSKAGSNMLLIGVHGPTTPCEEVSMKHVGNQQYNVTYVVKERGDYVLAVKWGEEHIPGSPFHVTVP", "experiment": "Binding affinity to FLNB in human NCI-H358 cells at 1 uM by mass spectrometry based pull down assay", "format": "cell-based"}, "[22]": {"target": "Cytochrome c (Homo sapiens) (UniProt P99999)", "sequence (P99999 whole entry)": "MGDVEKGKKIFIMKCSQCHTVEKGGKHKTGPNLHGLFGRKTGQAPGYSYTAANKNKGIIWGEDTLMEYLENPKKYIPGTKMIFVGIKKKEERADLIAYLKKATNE", "experiment": "Binding affinity to CYCS in human NCI-H358 cells at 1 uM by mass spectrometry based pull down assay", "format": "cell-based"}},
  "note": "Active and inactive are the calls of the source. The calls are words filed in the database; no cut-off is given here.",
  "data": [
    {"molecule": "C=CC(=O)Nc1ccccc1Nc1nc(Nc2ccc(N3CCN(C)CC3)cc2)ncc1Cl", "values": [
      {"measurement": "inhibition", "setting": "[1]", "result": -1.1, "unit": "%"},
      {"measurement": "inhibition", "setting": "[2]", "result": 53.3, "unit": "%"}
    ]},
    {"molecule": "COc1cc(O)c2c(c1)/C=C/C[C@H](O)[C@H](O)C(=O)/C=C\\C[C@H](C)OC2=O", "values": [
      {"measurement": "Activity", "setting": "[3]", "result": 0.5, "unit": "%"},
      {"measurement": "Activity", "setting": "[4]", "result": "Non-Toxic"}
    ]},
    {"molecule": "C=CC(=O)Nc1ccccc1Nc1nc(Nc2ccc(N3CCN(CCOCCOCCOCCNC(=O)CCCC[C@@H]4SC[C@@H]5NC(=O)N[C@@H]54)CC3)cc2)ncc1Cl", "values": [
      {"measurement": "Activity", "setting": "[5]", "result": "Active"},
      {"measurement": "Activity", "setting": "[6]", "result": "Active"},
      {"measurement": "Activity", "setting": "[7]", "result": "Active"},
      {"measurement": "Activity", "setting": "[8]", "result": "Active"},
      {"measurement": "Activity", "setting": "[9]", "result": "Active"},
      {"measurement": "Activity", "setting": "[10]", "result": "Active"},
      {"measurement": "Activity", "setting": "[11]", "result": "Active"},
      {"measurement": "Activity", "setting": "[12]", "result": "Active"},
      {"measurement": "Activity", "setting": "[13]", "result": "Active"},
      {"measurement": "Activity", "setting": "[14]", "result": "Active"},
      {"measurement": "Activity", "setting": "[15]", "result": "Active"},
      {"measurement": "Activity", "setting": "Gelsolin (Homo sapiens)", "result": "Active"},
      {"measurement": "Activity", "setting": "[16]", "result": "Active"},
      {"measurement": "Activity", "setting": "[17]", "result": "Active"},
      {"measurement": "Activity", "setting": "[18]", "result": "Active"},
      {"measurement": "Activity", "setting": "[19]", "result": "Active"},
      {"measurement": "Activity", "setting": "[20]", "result": "Active"},
      {"measurement": "Activity", "setting": "[21]", "result": "Active"},
      {"measurement": "Activity", "setting": "Filamin-B (Homo sapiens)", "result": "Active"},
      {"measurement": "Activity", "setting": "[22]", "result": "Active"}
    ]}
  ]
}
